Experimental data from different studies.
Each line is one published result; the experiments were not run side by side.
Cell line: PC-3
Observed: cell growth or viability

Structure (SMILES) | method | time | IC50
COc1cc(C(=O)c2nc(-c3ccc4ccccc4c3)c[nH]2)cc(OC)c1OC | MTS | 72 h | 0.388 µM
O=C1CCc2cc(-c3cccc(OC(=O)[C@H]4[C@H](c5ccccc5)[C@@H](C(=O)O)[C@H]4c4ccccc4)c3)ccc2N1 | MTT |  | 13.1 µM
COc1cc(C(=O)c2nc(-c3cccc4[nH]ccc34)c(Br)[nH]2)cc(OC)c1OC | MTS | 72 h | > 1 µM
O=C1CCP(=S)(c2ccccc2)CC1 | MTT | 72 h | 6 µM
O=C(O)C1C(c2ccccc2)C(C(=O)Oc2cc(-c3ccc4c(c3)OCO4)ccc2-c2cncnc2)C1c1ccccc1 (stereo not drawn) | MTT |  | 17.8 µM
O=[N+]([O-])c1ccc(NCCCCN=C=S)c2nonc12 | MTT | 24 h | 3.3 µM
COc1cc(C(=O)c2nc(-c3c[nH]c4cccc(C)c34)c[nH]2)cc(OC)c1OC | MTS | 72 h | 0.466 µM
N=c1c2c(-c3ccccc3)c(-c3ccccc3)n(Cc3ccccc3)c2ncn1[C@H]1CC[C@H](O)CC1 | CCK-8 |  | 10.8 µM
S=P1(C2CCCCC2)CCCCC1 | MTT | 72 h | > 100 µM
CC[C@@]1(O)C(=O)OCc2c1cc1n(c2=O)Cc2cc3ccccc3nc2-1 | SRB | 48 h | 0.15 µM
O=C1CCP(=[Se])(c2ccccc2)CC1 | MTT | 72 h | > 100 µM
C[S+]([O-])CCCCN=C=S (stereo not drawn) | MTT | 24 h | 33.5 µM
